Active and inactive are the calls of the source. The calls are words filed in the database; no cut-off is given here.
Columns and labels:
[1] = target: T1, CYP2C9 (Homo sapiens, UniProt P11712); experiment: Inhibition of CYP2C9 at 30 uM; assay type: ADME
Outline: (§1)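 CYP inhibition was tested at 3 and 30 μM and reported as percent inhibition. The assay was run by a contract lab.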

[2] = target: CYP2C19 (Homo sapiens, UniProt P33261); experiment: Inhibition of CYP2C19 at 30 uM; assay type: ADME; outline: as §1
Chain of CYP2C19 (P33261 whole entry): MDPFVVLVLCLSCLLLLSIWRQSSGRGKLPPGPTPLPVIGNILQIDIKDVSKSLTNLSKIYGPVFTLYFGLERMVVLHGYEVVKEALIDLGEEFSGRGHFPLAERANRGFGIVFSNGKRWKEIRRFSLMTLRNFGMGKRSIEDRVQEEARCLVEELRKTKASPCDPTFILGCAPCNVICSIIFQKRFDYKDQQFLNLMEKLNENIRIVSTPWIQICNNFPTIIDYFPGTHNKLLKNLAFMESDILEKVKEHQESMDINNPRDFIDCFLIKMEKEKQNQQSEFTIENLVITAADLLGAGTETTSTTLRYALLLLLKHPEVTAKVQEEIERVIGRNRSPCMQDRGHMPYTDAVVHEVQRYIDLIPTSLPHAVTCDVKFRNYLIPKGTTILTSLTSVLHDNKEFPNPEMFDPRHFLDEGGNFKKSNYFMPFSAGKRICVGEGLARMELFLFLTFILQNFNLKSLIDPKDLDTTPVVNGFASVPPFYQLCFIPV

[3] = tested on: Liver microsomes; experiment: Metabolic stability in human liver microsomes assessed as formation of reactive metabolites at 1 uM after 1 hr; assay type: ADME, Microsome
[4] = tested on: Mus musculus; experiment: Agonist activity at TrkB receptor in C57BL/J6 mouse brain assessed as TrkB phosphorylation at tyrosine 816 in hippocampus at 1 mg/kg, po after 2 hrs by immunoblotting analysis; assay type: functional, organism-based; parameters: dose 1 mg/kg
Outline: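 Hippocampus from male C57BL/6J mice was taken 2 h after a single 1 mg/kg oral dose. Brain was homogenised and ultracentrifuged, and 40 μg supernatant was immunoblotted for p-TrkB, p-Akt and p-MAPK.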

[5] = target: T2, CYP3A4 (Homo sapiens, UniProt P08684); experiment: Inhibition of CYP3A4 at 3 uM using modazolam substrate; assay type: ADME; conditions: probe midazolam (printed: modazolam)
T2 sequence (P08684 whole entry): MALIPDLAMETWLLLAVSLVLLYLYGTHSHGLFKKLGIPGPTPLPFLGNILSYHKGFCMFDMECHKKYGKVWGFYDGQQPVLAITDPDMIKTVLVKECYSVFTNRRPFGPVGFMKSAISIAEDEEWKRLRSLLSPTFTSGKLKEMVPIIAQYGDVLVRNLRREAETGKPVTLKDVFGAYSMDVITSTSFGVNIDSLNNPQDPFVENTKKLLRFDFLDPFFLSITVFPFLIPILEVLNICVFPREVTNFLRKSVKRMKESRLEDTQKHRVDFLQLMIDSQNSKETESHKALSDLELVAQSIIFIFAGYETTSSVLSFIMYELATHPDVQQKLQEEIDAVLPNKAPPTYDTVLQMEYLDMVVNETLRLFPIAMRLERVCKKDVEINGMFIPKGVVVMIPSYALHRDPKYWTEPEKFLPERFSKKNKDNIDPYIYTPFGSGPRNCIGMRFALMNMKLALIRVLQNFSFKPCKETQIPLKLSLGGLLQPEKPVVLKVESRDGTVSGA

[6] = target: T2, CYP3A4; experiment: Inhibition of CYP3A4 at 30 uM using modazolam substrate; assay type: ADME; conditions: probe midazolam (printed: modazolam)
[7] = tested on: Mus musculus; experiment: Agonist activity at TrkB receptor in C57BL/J6 mouse brain assessed as TrkB phosphorylation at tyrosine 816 in hippocampus at 2.5 mg/kg, po administered qd for 21 days by immunoblotting analysis
[8] = organism: Mus musculus; experiment: Agonist activity at TrkB receptor in C57BL/J6 mouse brain assessed as TrkB phosphorylation at tyrosine 706 in hippocampus at […] by immunoblotting analysis; assay type: functional, organism-based
[9] = tested on: HepG2; experiment: Cytotoxicity against human HepG2 cells assessed as cell death upto 100 uM after 24 hrs by LDH assay; assay type: cell-based; conditions: hepg2, 24 h
Outline: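 HepG2 cells were exposed to a range of concentrations up to 100 μM for 24 h, and cytotoxicity was measured by LDH release. n=3.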

[10] = Drug recovery in human plasma at 5 uM; assay type: ADME, cell-free; conditions: read-out: Drug uptake
Outline: (§2)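 Human plasma protein binding was tested at 5 μM, reporting fraction unbound, fraction bound and recovery. The assay was run by a contract lab.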

[11] = target: T1, CYP2C9; experiment: Inhibition of CYP2C9 at 3 uM; assay type: ADME; outline: as §1
[12] = tested on: Mus musculus; experiment: Toxicity in C57BL/J6 mouse assessed as increase in locomotion at 2.5 mg/kg, po administered qd for 21 days by locomotor activity assay; assay type: organism-based; parameters: dose 2.5 mg/kg, route oral; conditions: in vivo, 504 h
Outline: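 Male C57BL/6J mice were given compound or saline vehicle by oral gavage once daily for 21 days, with forced swim and tail suspension tests also run. Ambulations (consecutive photobeam breaks) were recorded in automated locomotor chambers for 2 h, binned at 30 min intervals.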

[13] = tested on: Mus musculus; experiment: Agonist activity at TrkB receptor in C57BL/J6 mouse brain assessed as TrkB phosphorylation at tyrosine 816 in dentate gyrus at 2.5 mg/kg, po administered qd for 21 days by immunohistochemical staining; assay type: functional, organism-based; parameters: dose 2.5 mg/kg
Outline: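 Mice were gavaged with 2.5 mg/kg/day for 21 days and perfused with 4% paraformaldehyde. Paraffin sections of 6 μm had antigen retrieval by boiling in 10 mM citrate, pH 6.0. Sections were stained with anti-p-TrkB 816 at 1:300 and anti-TrkB at 1:50, with fluorescent secondaries and DAPI, and dentate gyrus was examined.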

[14] = tested on: Mus musculus; experiment: Antidepressant activity in C57BL/J6 mouse assessed as reduction of immobility at 2.5 mg/kg, po administered qd for 21 days by tail suspension test; assay type: functional, organism-based; parameters: dose 2.5 mg/kg
Outline: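 Male C57BL/6J mice were gavaged once daily for 21 days with 2.5 mg/kg or saline vehicle, then tested for immobility during tail suspension. n=8, Student's t-test.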

[15] = Metabolic stability in human liver microsomes assessed as remaining parent compound at 1 uM after 1 hr in the presence of […]; assay type: ADME, Microsome; conditions: read-out: Stability
Outline: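 Human liver microsomes were incubated with test compound at 1 μM for 1 h. Percent parent remaining was measured with cofactor and in a cofactor-free control. The work was done by a contract lab.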

[16] = target: BDNF/NT-3 growth factors receptor (Rattus norvegicus) (UniProt Q63604); experiment: Agonist activity at TrkB receptor in rat primary neurons assessed as Akt phosphorylation at 500 nM after 15 mins by immunoblotting analysis; assay type: functional
Chain of BDNF/NT-3 growth factors receptor (Rattus norvegicus) (Q63604 whole entry): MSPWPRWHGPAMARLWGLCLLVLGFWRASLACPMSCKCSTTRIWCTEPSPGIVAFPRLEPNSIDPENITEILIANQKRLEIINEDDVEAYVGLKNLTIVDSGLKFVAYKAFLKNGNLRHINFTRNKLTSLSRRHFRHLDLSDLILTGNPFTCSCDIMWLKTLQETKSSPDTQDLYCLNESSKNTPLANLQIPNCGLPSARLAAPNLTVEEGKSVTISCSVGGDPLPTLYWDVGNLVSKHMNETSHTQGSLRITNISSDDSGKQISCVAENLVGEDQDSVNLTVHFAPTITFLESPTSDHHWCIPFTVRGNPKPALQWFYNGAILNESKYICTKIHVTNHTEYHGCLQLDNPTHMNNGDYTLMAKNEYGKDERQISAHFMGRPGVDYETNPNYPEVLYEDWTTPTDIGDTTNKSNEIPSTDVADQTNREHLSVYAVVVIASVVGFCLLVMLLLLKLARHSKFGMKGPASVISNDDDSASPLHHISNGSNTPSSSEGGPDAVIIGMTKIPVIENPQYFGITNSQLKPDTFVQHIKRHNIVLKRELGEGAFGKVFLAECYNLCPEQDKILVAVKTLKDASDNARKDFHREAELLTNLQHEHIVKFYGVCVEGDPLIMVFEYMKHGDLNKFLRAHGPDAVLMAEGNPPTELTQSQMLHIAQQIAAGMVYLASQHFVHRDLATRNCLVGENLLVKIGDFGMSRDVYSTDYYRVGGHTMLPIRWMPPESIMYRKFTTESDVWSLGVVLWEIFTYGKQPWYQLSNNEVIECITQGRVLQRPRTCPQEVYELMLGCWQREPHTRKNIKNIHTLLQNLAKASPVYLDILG
Outline: (§3)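 Primary cortical cultures from E17 rat embryos were exposed to 500 nM for 15 min. Lysates were immunoblotted for p-TrkB and p-Akt (20 μg per lane). Two replicate experiments.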

[17] = tested on: HepG2; experiment: Genotoxicity in human HepG2 cells assessed as induction of DNA lesion at 100 uM after 24 hrs by comet assay; assay type: toxicity, cell-based; conditions: hepg2, 24 h
Outline: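 HepG2 cells were exposed to 100 μM for 24 h, with etoposide as positive control. Cells were embedded in agarose, lysed 2 h at 4°C at pH 10, unwound 40 min in alkali at pH >13 and electrophoresed at 25 V for 30 min at 4°C. After ethidium bromide staining, comet-tail nuclei were counted in >100 cells per field. Three independent experiments, one-way ANOVA.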

[18] = tested on: HepG2; experiment: Genotoxicity in human HepG2 cells assessed as micronuclei formation at 50 uM after 24 hrs by DAPI staining; assay type: toxicity, cell-based; conditions: hepg2, 24 h
Outline: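 HepG2 cells were exposed to 50 μM for 24 h, with benzo(a)pyrene as positive control. Cells were swollen in hypotonic KCl/NaCl for 10 min at 37°C, fixed in methanol/acetic acid 3:1 and stained with DAPI at 2 μg/ml. Three independent experiments, one-way ANOVA.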

[19] = tested on: Mus musculus; experiment: Antidepressant activity in C57BL/J6 mouse assessed as reduction of immobility at 2.5 mg/kg, po administered qd for 21 days recorded in last 4 mins by forced swim test; assay type: functional; parameters: scale not given: the % may be the effect or the level left
Outline: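 Male C57BL/6J mice, 2–3 months old, were gavaged daily for 21 days with drug (5 or 2.5 mg/kg) or saline and adapted to the test room for 2 days. With no preswim, each mouse was placed for 6 min in a 16-cm cylinder of 24 °C water, 14 cm deep. Immobility in the last 4 min was scored blind and compared by unpaired t-test (n=6 or 8).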

[20] = tested on: Plasma; experiment: Fraction unbound in human plasma at 5 uM; assay type: ADME, cell-free; outline: as §2
[21] = tested on: Mus musculus; experiment: Agonist activity at TrkB receptor in C57BL/J6 mouse brain assessed as Akt phosphorylation at serine 473 in hippocampus at 2.5 mg/kg, po after 2 hrs by immunoblotting analysis; assay type: functional, organism-based; parameters: dose 2.5 mg/kg
[22] = target: T2, CYP3A4; experiment: Inhibition of CYP3A4 at 30 uM using testosterone substrate; assay type: ADME; conditions: probe testosterone
[23] = tested on: Mus musculus; experiment: Agonist activity at TrkB receptor in C57BL/J6 mouse brain assessed as TrkB phosphorylation at tyrosine 816 in hippocampus at 2.5 mg/kg, po […] by Western blotting analysis; assay type: functional, organism-based; parameters: dose 2.5 mg/kg
Outline: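 Male C57BL/6J mice were gavaged with 2.5 mg/kg/day for 21 days, with saline vehicle controls. Hippocampus was collected after the behavioural tests, and BrdU at 100 mg/kg i.p. was given 2 h before sacrifice. Lysates were immunoblotted for p-TrkB, total TrkB and p-Akt, and the p-TrkB/TrkB ratio was determined. Two replicate experiments, Student's t-test.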

[24] = target: BDNF/NT-3 growth factors receptor (Rattus norvegicus) (UniProt Q63604); experiment: Agonist activity at TrkB receptor in rat primary neurons assessed as TrkB phosphorylation at tyrosine 816 at 500 nM after 15 mins by immunoblotting analysis; assay type: functional; outline: as §3
[25] = target: CYP2D6 (Homo sapiens, UniProt P10635); experiment: Inhibition of CYP2D6 at 30 uM; assay type: ADME
Chain of CYP2D6 (P10635 whole entry): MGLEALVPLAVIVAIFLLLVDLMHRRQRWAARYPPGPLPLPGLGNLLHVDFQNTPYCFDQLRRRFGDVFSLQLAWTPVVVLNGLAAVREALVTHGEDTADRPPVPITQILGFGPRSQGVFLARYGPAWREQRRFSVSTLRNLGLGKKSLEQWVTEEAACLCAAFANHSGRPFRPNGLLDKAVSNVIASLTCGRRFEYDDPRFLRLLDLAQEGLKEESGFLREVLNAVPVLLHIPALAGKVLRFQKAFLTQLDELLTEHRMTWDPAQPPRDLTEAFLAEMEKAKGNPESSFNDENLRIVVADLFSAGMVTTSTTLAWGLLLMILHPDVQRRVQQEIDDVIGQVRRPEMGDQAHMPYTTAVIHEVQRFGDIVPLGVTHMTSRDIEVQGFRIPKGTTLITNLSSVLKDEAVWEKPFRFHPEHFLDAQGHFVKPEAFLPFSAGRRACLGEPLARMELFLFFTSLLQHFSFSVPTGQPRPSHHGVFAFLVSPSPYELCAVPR

T1 sequence (P11712 whole entry): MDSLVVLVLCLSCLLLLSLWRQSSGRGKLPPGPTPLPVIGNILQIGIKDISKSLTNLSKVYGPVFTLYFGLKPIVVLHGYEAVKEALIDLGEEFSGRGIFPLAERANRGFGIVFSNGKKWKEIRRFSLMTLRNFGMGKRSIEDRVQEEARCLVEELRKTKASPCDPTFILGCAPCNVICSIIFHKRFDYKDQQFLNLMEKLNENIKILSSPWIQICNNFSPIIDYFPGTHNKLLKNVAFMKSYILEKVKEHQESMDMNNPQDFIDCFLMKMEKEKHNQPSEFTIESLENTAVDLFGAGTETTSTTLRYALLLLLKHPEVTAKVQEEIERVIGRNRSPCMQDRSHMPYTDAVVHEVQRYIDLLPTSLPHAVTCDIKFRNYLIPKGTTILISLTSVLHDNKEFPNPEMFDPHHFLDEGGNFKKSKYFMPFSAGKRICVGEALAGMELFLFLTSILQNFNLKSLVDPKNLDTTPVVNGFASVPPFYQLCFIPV

Row | inhibition at 30 µM [1] | inhibition at 30 µM [2] | Stability [3] | inhibition at 3 µM [5] | inhibition at 30 µM [6] | remaining at 5 µM [10] | inhibition at 3 µM [11] | remaining at 1 h, 1 µM [15] | Activity [16] | Fu [20] | SMILES | Activity [4] | Activity [7] | Activity [8] | Activity [9] | Activity [12] | Activity [13] | Activity [14] | Activity [17] | Activity [18] | Activity [19] | also measured
1 | 73.6% | 57.7% | Stable | 10.8% | 40.5% | 86.3% | 12.4% | 25.4% | Active | 0.03% | Cc1nc2ccc3c(=O)cc(-c4ccc(N5CCCC5)cc4)oc3c2[nH]1 | Active | Active | Active | Non-toxic | Non-toxic | Active | Active | Non-toxic | Non-toxic | 45% | Activity [21]: Active; inhibition at 30 µM [22]: 43.3%; Activity [23]: Active; Activity [24]: Active; inhibition at 30 µM [25]: 32%
2 | 52.9% | 90% | Unstable | 3.9% | 48.1% | 97% | 11.9% | 1.2% | Active | 0.07% | O=c1cc(-c2ccc(N3CCCC3)cc2)oc2c1ccc1cc[nH]c12 | Active | Active | Active | Non-toxic | Non-toxic | Active | inactive | Non-toxic | Non-toxic | inactive | Activity [21]: Active; inhibition at 30 µM [22]: 18.7%; Activity [23]: Active; Activity [24]: Active; inhibition at 30 µM [25]: 81.6%

Source: ChEMBL document CHEMBL2203249, “Optimization of a small tropomyosin-related kinase B (TrkB) agonist 7,8-dihydroxyflavone active in mouse models of depression” (J Med Chem, 2012)
